Values joined by “and” are separate entries in the source; they are usually repeats but may differ in a detail not shown here. Identical values can stand only once.
How the values were obtained:
Type in all cases: toxicity, cell-based
Fibroblast [1] = assay: Incucyte cell viability with human fibroblast; conditions: 10 µM, compound concentration 10 uM; note: filed as whole numbers so only -1 and 0 and 1 occur
HEK-293T [2] = assay: Incucyte cell viability with HEK293T; conditions: human, 10 µM, compound concentration 10 uM; note: filed as whole numbers so only -1 and 0 and 1 occur
U2OS [3] = assay: Multiplex assay against U2OS; conditions: human, 1 µM, compound concentration 1 uM
Outline: (§1)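 Cells stained live at seeding with Hoechst33342, BioTracker Green Microtubule Cytoskeleton Dye, MitoTracker Red and Annexin V Alexa Fluor 680 were imaged on a CQ1 microscope at 37°C and 5% CO2 after compound addition. Their classification by CellPathfinder machine-learning gating ran from Hoechst high-intensity objects versus normal cells, to healthy, pyknosed or fragmented nuclei among normal cells, to mitotic or apoptotic among pyknosed cells. Tubulin, mitochondrial-mass and membrane-permeability phenotypes are per cents of healthy-nucleus cells.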

HEK-293T [4] = assay: Multiplex assay against HEK293T; conditions: human, 1 µM, compound concentration 1 uM; outline: as §1;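 for Population Tubulin-Different-Phenotype (%): share of the cells with healthy nuclei that show this phenotype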
U2OS [5] = assay: Incucyte cell viability with U2OS; conditions: human, 10 µM, compound concentration 10 uM; note: filed as whole numbers so only -1 and 0 and 1 occur
Fibroblast [6] = assay: Multiplex assay against human fibroblast; conditions: 1 µM, compound concentration 1 uM; outline: as §1
[7] = 0 h, replicate number 1, timepoint 0 hours
[8] = 12 h, replicate number 1, timepoint 12 hours
[9] = 12 h, replicate number 2, timepoint 12 hours
[10] = 18 h, replicate number 1, timepoint 18 hours
[11] = 24 h, replicate number 1, timepoint 24 hours
[12] = 6 h, replicate number 1, timepoint 6 hours

SMILES: CC[C@@H]1C(=O)N(C)c2cnc(Nc3ccc(C(=O)N[C@H]4CC[C@H](N5CCN(CC6CC6)CC5)CC4)cc3OC)nc2N1C(C)C [VOLASERTIB]
- Growth Rate (Fibroblast [1]; [7]): 0
- Growth Rate (Fibroblast [1]; [8]): 0
- Growth Rate (Fibroblast [1]; [9]): 1
- Growth Rate (Fibroblast [1]; [10]): 0
- Growth Rate (Fibroblast [1]; [11]): 0
- Growth Rate (HEK-293T [2]; [7]): 0
- Growth Rate (HEK-293T [2]; [12]): 0
- Growth Rate (HEK-293T [2]; [8]): 0
- Growth Rate (HEK-293T [2]; [10]): 0
- Growth Rate (HEK-293T [2]; [11]): 0
- Population Apoptotic (%) (U2OS [3]; 12 h, replicate 1): 60% and 78%
- Population Fragmented Nuclei (%) (U2OS [3]; 12 h, replicate 1): 8% and 12%
- Population Healthy Nuclei (%) (U2OS [3]; 12 h, replicate 1): 81% and 61%
- Population Hoechst High Intensity Objects (%) (U2OS [3]; 12 h, replicate 1): 4% and 3%
- Population Membrane Permeable-Phenotype (%) (U2OS [3]; 12 h, replicate 1): 46% and 31%
- Population Mitochondria Different-Phenotype (%) (U2OS [3]; 12 h, replicate 1): 32% and 71%
- Population Mitotic Cells (%) (U2OS [3]; 12 h, replicate 1): 40% and 21%
- Population Normal (%) (U2OS [3]; 12 h, replicate 1): 95% and 96%
- Population Pyknosed Nuclei (%) (U2OS [3]; 12 h, replicate 1): 10% and 25%
- Population Tubulin-Different-Phenotype (%) (U2OS [3]; 12 h, replicate 1): 88% and 100%
- Total Cell Count (U2OS [3]; 12 h, replicate 1): 145 and 156
- Population Apoptotic (%) (U2OS [3]; 12 h, replicate 2): 75% and 76%
- Population Fragmented Nuclei (%) (U2OS [3]; 12 h, replicate 2): 11% and 18%
- Population Healthy Nuclei (%) (U2OS [3]; 12 h, replicate 2): 82% and 57%
- Population Hoechst High Intensity Objects (%) (U2OS [3]; 12 h, replicate 2): 21% and 7%
- Population Membrane Permeable-Phenotype (%) (U2OS [3]; 12 h, replicate 2): 30% and 61%
- Population Mitochondria Different-Phenotype (%) (U2OS [3]; 12 h, replicate 2): 46% and 96%
- Population Mitotic Cells (%) (U2OS [3]; 12 h, replicate 2): 25% and 24%
- Population Normal (%) (U2OS [3]; 12 h, replicate 2): 78% and 92%
- Population Tubulin-Different-Phenotype (%) (U2OS [3]; 12 h, replicate 2): 94%
- Total Cell Count (U2OS [3]; 12 h, replicate 2): 110 and 80
- Population Apoptotic (%) (U2OS [3]; 24 h, replicate 1): 66% and 77%
- Population Fragmented Nuclei (%) (U2OS [3]; 24 h, replicate 1): 10%
- Population Healthy Nuclei (%) (U2OS [3]; 24 h, replicate 1): 76% and 58%
- Population Hoechst High Intensity Objects (%) (U2OS [3]; 24 h, replicate 1): 5%
- Population Membrane Permeable-Phenotype (%) (U2OS [3]; 24 h, replicate 1): 28% and 82%
- Population Mitochondria Different-Phenotype (%) (U2OS [3]; 24 h, replicate 1): 38% and 96%
- Population Mitotic Cells (%) (U2OS [3]; 24 h, replicate 1): 33% and 22%
- Population Normal (%) (U2OS [3]; 24 h, replicate 1): 94%
- Population Pyknosed Nuclei (%) (U2OS [3]; 24 h, replicate 1): 14% and 23%
- Population Tubulin-Different-Phenotype (%) (U2OS [3]; 24 h, replicate 1): 78%
- Total Cell Count (U2OS [3]; 24 h, replicate 1): 159 and 158
- Population Apoptotic (%) (U2OS [3]; 24 h, replicate 2): 65% and 61%
- Population Fragmented Nuclei (%) (U2OS [3]; 24 h, replicate 2): 18% and 15%
- Population Healthy Nuclei (%) (U2OS [3]; 24 h, replicate 2): 48% and 67%
- Population Hoechst High Intensity Objects (%) (U2OS [3]; 24 h, replicate 2): 10% and 12%
- Population Membrane Permeable-Phenotype (%) (U2OS [3]; 24 h, replicate 2): 86%
- Population Mitochondria Different-Phenotype (%) (U2OS [3]; 24 h, replicate 2): 100% and 57%
- Population Mitotic Cells (%) (U2OS [3]; 24 h, replicate 2): 34% and 38%
- Population Normal (%) (U2OS [3]; 24 h, replicate 2): 89% and 87%
- Population Pyknosed Nuclei (%) (U2OS [3]; 24 h, replicate 2): 32% and 17%
- Population Tubulin-Different-Phenotype (%) (U2OS [3]; 24 h, replicate 2): 100% and 71%
- Total Cell Count (U2OS [3]; 24 h, replicate 2): 83 and 123
- Population Apoptotic (%) (HEK-293T [4]; 12 h, replicate 1): 44% and 18%
- Population Fragmented Nuclei (%) (HEK-293T [4]; 12 h, replicate 1): 29% and 10%
- Population Healthy Nuclei (%) (HEK-293T [4]; 12 h, replicate 1): 31% and 58%
- Population Hoechst High Intensity Objects (%) (HEK-293T [4]; 12 h, replicate 1): 18% and 13%
- Population Membrane Permeable-Phenotype (%) (HEK-293T [4]; 12 h, replicate 1): 15% and 21%
- Population Mitotic Cells (%) (HEK-293T [4]; 12 h, replicate 1): 55% and 81%
- Population Normal (%) (HEK-293T [4]; 12 h, replicate 1): 81% and 86%
- Population Pyknosed Nuclei (%) (HEK-293T [4]; 12 h, replicate 1): 38% and 30%
- Population Tubulin-Different-Phenotype (%) (HEK-293T [4]; 12 h, replicate 1): 77% and 61%
- Total Cell Count (HEK-293T [4]; 12 h, replicate 1): 539 and 544
- Population Fragmented Nuclei (%) (HEK-293T [4]; 12 h, replicate 2): 3%
- Population Healthy Nuclei (%) (HEK-293T [4]; 12 h, replicate 2): 76%
- Population Hoechst High Intensity Objects (%) (HEK-293T [4]; 12 h, replicate 2): 2% and 5%
- Population Membrane Permeable-Phenotype (%) (HEK-293T [4]; 12 h, replicate 2): 18% and 12%
- Population Mitochondria Different-Phenotype (%) (HEK-293T [4]; 12 h, replicate 2): 31% and 62%
- Population Mitotic Cells (%) (HEK-293T [4]; 12 h, replicate 2): 93% and 80%
- Population Normal (%) (HEK-293T [4]; 12 h, replicate 2): 97% and 94%
- Population Pyknosed Nuclei (%) (HEK-293T [4]; 12 h, replicate 2): 19%
- Population Tubulin-Different-Phenotype (%) (HEK-293T [4]; 12 h, replicate 2): 87% and 96%
- Total Cell Count (HEK-293T [4]; 12 h, replicate 2): 982 and 1003
- Population Healthy Nuclei (%) (HEK-293T [4]; 24 h, replicate 1): 30% and 54%
- Population Hoechst High Intensity Objects (%) (HEK-293T [4]; 24 h, replicate 1): 21% and 9%
- Population Membrane Permeable-Phenotype (%) (HEK-293T [4]; 24 h, replicate 1): 9% and 11%
- Population Mitotic Cells (%) (HEK-293T [4]; 24 h, replicate 1): 53% and 84%
- Population Normal (%) (HEK-293T [4]; 24 h, replicate 1): 78% and 90%
- Population Pyknosed Nuclei (%) (HEK-293T [4]; 24 h, replicate 1): 36% and 34%
- Population Tubulin-Different-Phenotype (%) (HEK-293T [4]; 24 h, replicate 1): 77% and 76%
- Total Cell Count (HEK-293T [4]; 24 h, replicate 1): 579 and 547
- Population Apoptotic (%) (HEK-293T [4]; 24 h, replicate 2): 6% and 12%
- Population Fragmented Nuclei (%) (HEK-293T [4]; 24 h, replicate 2): 3% and 7%
- Population Healthy Nuclei (%) (HEK-293T [4]; 24 h, replicate 2): 47% and 61%
- Population Hoechst High Intensity Objects (%) (HEK-293T [4]; 24 h, replicate 2): 3% and 6%
- Population Membrane Permeable-Phenotype (%) (HEK-293T [4]; 24 h, replicate 2): 7% and 10%
- Population Mitochondria Different-Phenotype (%) (HEK-293T [4]; 24 h, replicate 2): 28% and 53%
- Population Mitotic Cells (%) (HEK-293T [4]; 24 h, replicate 2): 93% and 87%
- Population Normal (%) (HEK-293T [4]; 24 h, replicate 2): 96% and 93%
- Population Pyknosed Nuclei (%) (HEK-293T [4]; 24 h, replicate 2): 48% and 30%
- Population Tubulin-Different-Phenotype (%) (HEK-293T [4]; 24 h, replicate 2): 91% and 83%
- Total Cell Count (HEK-293T [4]; 24 h, replicate 2): 956 and 1101
- Growth Rate (U2OS [5]; 0 h, replicate number 2, timepoint 0 hours): 0
- Growth Rate (U2OS [5]; [12]): 1
- Growth Rate (U2OS [5]; [8]): 0
- Growth Rate (U2OS [5]; [9]): 1
- Growth Rate (U2OS [5]; [10]): 0
- Growth Rate (U2OS [5]; [11]): 0
- Population Apoptotic (%) (Fibroblast [6]; 12 h, replicate 1): 76% and 71%
- Population Fragmented Nuclei (%) (Fibroblast [6]; 12 h, replicate 1): 43% and 28%
- Population Healthy Nuclei (%) (Fibroblast [6]; 12 h, replicate 1): 42% and 54%
- Population Hoechst High Intensity Objects (%) (Fibroblast [6]; 12 h, replicate 1): 14% and 22%
- Population Membrane Permeable-Phenotype (%) (Fibroblast [6]; 12 h, replicate 1): 9% and 7%
- Population Mitochondria Different-Phenotype (%) (Fibroblast [6]; 12 h, replicate 1): 6% and 11%
- Population Mitotic Cells (%) (Fibroblast [6]; 12 h, replicate 1): 24% and 28%
- Population Normal (%) (Fibroblast [6]; 12 h, replicate 1): 85% and 77%
- Population Pyknosed Nuclei (%) (Fibroblast [6]; 12 h, replicate 1): 13% and 16%
- Total Cell Count (Fibroblast [6]; 12 h, replicate 1): 213 and 342
- Population Apoptotic (%) (Fibroblast [6]; 12 h, replicate 2): 53% and 50%
- Population Fragmented Nuclei (%) (Fibroblast [6]; 12 h, replicate 2): 48% and 67%
- Population Healthy Nuclei (%) (Fibroblast [6]; 12 h, replicate 2): 32% and 24%
- Population Hoechst High Intensity Objects (%) (Fibroblast [6]; 12 h, replicate 2): 36% and 43%
- Population Membrane Permeable-Phenotype (%) (Fibroblast [6]; 12 h, replicate 2): 17% and 16%
- Population Mitochondria Different-Phenotype (%) (Fibroblast [6]; 12 h, replicate 2): 26% and 33%
- Population Mitotic Cells (%) (Fibroblast [6]; 12 h, replicate 2): 46% and 50%
- Population Normal (%) (Fibroblast [6]; 12 h, replicate 2): 63% and 56%
- Population Pyknosed Nuclei (%) (Fibroblast [6]; 12 h, replicate 2): 18% and 8%
- Population Tubulin-Different-Phenotype (%) (Fibroblast [6]; 12 h, replicate 2): 78% and 58%
- Total Cell Count (Fibroblast [6]; 12 h, replicate 2): 111 and 87
- Population Apoptotic (%) (Fibroblast [6]; 24 h, replicate 1): 84% and 80%
- Population Fragmented Nuclei (%) (Fibroblast [6]; 24 h, replicate 1): 23% and 37%
- Population Healthy Nuclei (%) (Fibroblast [6]; 24 h, replicate 1): 52% and 50%
- Population Hoechst High Intensity Objects (%) (Fibroblast [6]; 24 h, replicate 1): 31% and 16%
- Population Membrane Permeable-Phenotype (%) (Fibroblast [6]; 24 h, replicate 1): 7%
- Population Mitotic Cells (%) (Fibroblast [6]; 24 h, replicate 1): 15% and 19%
- Population Normal (%) (Fibroblast [6]; 24 h, replicate 1): 68% and 83%
- Population Pyknosed Nuclei (%) (Fibroblast [6]; 24 h, replicate 1): 24% and 11%
- Total Cell Count (Fibroblast [6]; 24 h, replicate 1): 319 and 221
- Population Apoptotic (%) (Fibroblast [6]; 24 h, replicate 2): 100% and 64%
- Population Fragmented Nuclei (%) (Fibroblast [6]; 24 h, replicate 2): 62% and 44%
- Population Healthy Nuclei (%) (Fibroblast [6]; 24 h, replicate 2): 36% and 33%
- Population Hoechst High Intensity Objects (%) (Fibroblast [6]; 24 h, replicate 2): 38%
- Population Membrane Permeable-Phenotype (%) (Fibroblast [6]; 24 h, replicate 2): 5% and 13%
- Population Mitochondria Different-Phenotype (%) (Fibroblast [6]; 24 h, replicate 2): 22% and 45%
- Population Normal (%) (Fibroblast [6]; 24 h, replicate 2): 61%
- Population Tubulin-Different-Phenotype (%) (Fibroblast [6]; 24 h, replicate 2): 27% and 72%
- Total Cell Count (Fibroblast [6]; 24 h, replicate 2): 81 and 106

Source: ChEMBL document CHEMBL4689842, “EUbOPEN Chemogenomics Library wave 1” (2021)
